The test system of assay [1] is A549. Briefly: Growth inhibition of human A549 cells after 48 hrs by MTT assay. The class given is functional, cell-based. The following applies: A549, 48 h. The procedure, abridged:
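A549 cells kept in RPMI 1640 with 10% (v/v) bovine calf serum and 80 U/ml gentamicin at 37 °C, 5% CO2, and seeded in 96-well plates at 6250/cm². They were exposed to compound at 8, 16, 32 and 64 µM for 12, 24 or 48 h. Viability was read by MTT absorbance at 570 nm and expressed as percent of untreated control (n = 3).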

For assay [2], the system named is A549. Briefly: Induction of necrosis in human A549 cells at 64 uM after 48 hrs by LDH assay. Type of assay: functional, cell-based. The procedure, abridged: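 A549 cells cultured in RPMI 1640 with 10% bovine calf serum were exposed to compound at 64 µM for 48 h. LDH released into the culture medium was measured by absorbance at 340 nm on a UV–vis spectrometer and compared with untreated control cells.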

Assay [3] relates to A549. Briefly: Viability of human A549 cells at 32 uM after 12 hrs by MTT assay relative to control. The following applies: A549, 12 h. On the technique in general: Formazan colour is commonly taken as a measure of viable cells.
For assay [4], the system named is A549. The assay can be described thus: Viability of human A549 cells at 32 uM after 48 hrs by MTT assay relative to control. The following applies: A549, 48 h.
For assay [5], the system named is A549. Briefly: Viability of human A549 cells at 32 uM after 24 hrs by MTT assay relative to control. The following applies: A549, 24 h.
Assay [6] deals with A549. The assay can be described thus: Viability of human A549 cells at 64 uM after 48 hrs by MTT assay relative to control. The following applies: A549, 48 h.
Assay [7] concerns A549. The assay can be described thus: Induction of apoptosis in human A549 cells assessed as DNA fragmentation at 32 uM after 48 hrs by acridine orange staining. Type of assay: functional, cell-based. The procedure, abridged:
(§1)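 A549 cells in RPMI 1640 with 10% bovine calf serum were treated with compound at 16 or 32 µM for 24 or 48 h. They were then stained with acridine orange for 1 min at room temperature and imaged by fluorescence microscopy. Nuclear DNA fragmentation, chromatin condensation and the volume of the acidic compartment were scored by eye (n = 4).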

For assay [8], the system named is A549. Briefly: Induction of apoptosis in human A549 cells assessed as DNA fragmentation at 16 uM after 24 hrs by acridine orange staining. The class given is functional, cell-based. The procedure, abridged:
as §1

For assay [9], the system named is A549. The assay can be described thus: Induction of apoptosis in human A549 cells assessed as DNA fragmentation at 32 uM after 24 hrs by acridine orange staining. Type of assay: functional, cell-based. The procedure, abridged: as §1
The test system of assay [10] is A549. Briefly: Induction of autophagy in human A549 cells assessed as volume of cellular acidic compartment at 32 uM by acridine orange staining. The class given is functional, cell-based. The procedure, abridged:
as §1

Assay [11] deals with A549. Briefly: Induction of apoptosis in human A549 cells assessed as DNA fragmentation at 16 uM after 48 hrs by acridine orange staining. Type of assay: functional, cell-based. The procedure, abridged:
as §1

Activity calls are given as the source filed them. The calls are words filed in the database; no cut-off is given here.

For the compound `COc1ccc(-c2cc3n(n2)CCN(Cc2ccc(C(C)(C)C)cc2)C3=O)cc1`, the half-inhibitory concentration (IC50) (usually the concentration that gives 50% inhibition) in the assay with A549 [1] came out at 50.2 µM. In the assay with A549 [2], the outcome was inactive.

In the assay on A549 [1], `CC(C)N1CCn2nc(-c3ccccc3)cc2C1=O` registered an IC50 of more than 64 µM.

As to `COc1ccc(CCN2CCn3nc(-c4ccc(Cl)cc4)cc3C2=O)cc1OC`, in the assay with A549 [1], the IC50 was more than 64 µM.

Compound `CCCCN1CCn2nc(-c3ccc(Cl)cc3)cc2C1=O` gave an IC50 in the assay on A549 [1] of 29.8 µM. The outcome in the assay on A549 [2] was inactive.

Regarding `CC(C)(C)c1ccc(CN2CCn3nc(-c4ccccc4)cc3C2=O)cc1`, the IC50 in the assay on A549 [1] is more than 64 µM.

In the assay with A549 [1], `CCCCN1CCn2nc(-c3ccc(OC)cc3)cc2C1=O` returned an IC50 of 62.5 µM.

`COc1ccc(-c2cc3n(n2)CCN(Cc2ccc(Cl)nc2)C3=O)cc1`: the IC50 in the assay with A549 [1] was more than 64 µM.

Turning to `CCCCN1CCn2nc(-c3ccccc3)cc2C1=O`, the IC50 in the assay with A549 [1] was more than 64 µM.

The compound `COc1ccc(-c2cc3n(n2)CCN(Cc2ccccc2)C3=O)cc1` came in with an IC50 in the assay on A549 [1] of more than 64 µM.

With `COc1ccc(-c2cc3n(n2)CCN(CCc2ccc(OC)c(OC)c2)C3=O)cc1`, the IC50 in the assay on A549 [1] is more than 64 µM.

Turning to `CC(C)N1CCn2nc(-c3ccc(Cl)cc3)cc2C1=O`, the viability (in general, a per cent measure of how many cells are alive, often set against a control) at 32 µM worked out at 81.4% with A549 [3], 50% in the assay on A549 [4] and 75.7% in the assay on A549 [5]. In the assay on A549 [1], 31 µM corresponded to half-maximal inhibition (IC50). The outcome in the assay on A549 [2] was inactive. In the assay with A549 [6], the viability at 64 µM was 34.6%.

Take `COc1ccc(-c2cc3n(n2)CCN(C(C)C)C3=O)cc1`: the IC50 in the assay with A549 [1] was more than 64 µM.

`O=C1c2cc(-c3ccc(Cl)cc3)nn2CCN1Cc1ccccc1`: the result in the assay with A549 [7], in the assay with A549 [8], in the assay with A549 [9], with A549 [2] and with A549 [11] was inactive. The viability at 32 µM turned out to be 78.7% in the assay on A549 [3], 39.2% with A549 [4] and 73.6% in the assay with A549 [5]. Also, in the assay with A549 [10], the outcome was Active. Moreover, the IC50 in the assay with A549 [1] is 22.3 µM. The compound also displayed a viability at 64 µM in the assay on A549 [6] of 26.5%.

In turn, `CC(C)(C)c1ccc(CN2CCn3nc(-c4ccc(Cl)cc4)cc3C2=O)cc1` returned an IC50 in the assay on A549 [1] of more than 64 µM.

In turn, `O=C1c2cc(-c3ccccc3)nn2CCN1Cc1ccccc1` returned an IC50 with A549 [1] of more than 64 µM.

In the assay with A549 [1], `COc1ccc(CCN2CCn3nc(-c4ccccc4)cc3C2=O)cc1OC` yielded an IC50 of 31.5 µM. For the same compound, the outcome in the assay on A549 [2] was inactive.

Turning to `O=C1c2cc(-c3ccccc3)nn2CCN1Cc1ccc(Cl)nc1`, the IC50 with A549 [1] is more than 64 µM.

In turn, `O=C1c2cc(-c3ccc(Cl)cc3)nn2CCN1Cc1ccc(Cl)nc1` came in with an IC50 in the assay on A549 [1] of 39.5 µM. The outcome with A549 [2] was inactive.

For the origin of these results see ChEMBL document CHEMBL1140233, “Synthesis and preliminary biological evaluation of novel pyrazolo[1,5-a]pyrazin-4(5H)-one derivatives as potential agents against A549 lung cancer cells” (Bioorg Med Chem, 2008).
